Results: ChEMBL document CHEMBL2331456, “Isobutylhydroxyamides from the pericarp of Nepalese Zanthoxylum armatum inhibit NF1-defective tumor cell line growth” (J Nat Prod, 2013)
Calls of active or inactive are those of the source. The calls are words filed in the database; no cut-off is given here.

Key:
[1] = Cytotoxicity against mouse Nf1-/-;Trp53-/- KR158 cells assessed as cell viability at 2 ug/ml after 2 days by red luminescence assay relative to control; type: cell-based; conditions: read-out: Activity
Summary of the method: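 Nf1−/−;Trp53−/− KR158 mouse astrocytoma cells carry a CMV-promoter luciferase that gives red luminescence in all living cells. Cells were plated at 1000 cells/well and allowed to attach (≥4 h), then compounds were added. Luminescence was read with ChromoGlo reagent 2 d later. Loss of viability compares treated cells in growth media with […].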

[2] = Growth inhibition of mouse Nf1-/-;Trp53-/- KR158 cells assessed as green luminescence at 2 ug/ml after 2 days; type: functional; conditions: KR158, 48 h, read-out: GI
Summary of the method: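 KR158 Nf1−/−;Trp53−/− astrocytoma cells carry a human E2F1-promoter luciferase that gives green luminescence only in actively dividing cells. Cells were seeded at 1000 cells/well, and compounds were added after ≥4 h attachment. Green luminescence was read with ChromoGlo reagent after 2 d. Growth inhibition compares treated cells with vehicle-treated cells, both in growth media.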

[3] = tested on: NCI60; test: Cytotoxicity against human NCI60 cells at 10 uM; type: functional, cell-based

SMILES	viability at 48 h, 2 ug/ml [1]	inhibition of growth at 2 µg/mL [2]	Activity [3]
C/C=C/C=C/C=C/CC/C=C/C(=O)NCC(C)(C)O	56%	65%	
C[C@H]1C=C[C@@H](/C=C/CC/C=C/C(=O)NCC(C)(C)O)OO1 [TIMURAMIDE B]	65%	13%	
C/C=C/C=C/C=C\CC/C=C/C(=O)NCC(C)(C)O	106%	53%	
C[C@H]1C=C[C@@H](/C=C\CC/C=C/C(=O)NCC(C)(C)O)OO1 [TIMURAMIDE A]	97%	38%	inactive
C[C@H](O)[C@H](O)/C=C/C=C\CC/C=C/C(=O)NCC(C)(C)O	79%	31%	
CC(C)(O)CNC(=O)/C=C/CC/C=C\C=C\C(=O)O [TIMURAMIDE C]	66%	47%	inactive
CC(O)/C=C/C=C/C(O)CC/C=C/C(=O)NCC(C)(C)O (stereo not drawn)	67%	41%	
C[C@@H](O)[C@H](O)/C=C/C=C\CC/C=C/C(=O)NCC(C)(C)O	66%	56%	
CC(=O)/C=C/C=C/C(O)CC/C=C/C(=O)NCC(C)(C)O (stereo not drawn)	75%	52%	
CC(C)(O)CNC(=O)/C=C/CCC(=O)O [TIMURAMIDE D]	70%	42%	inactive
